Laboratory results reported in ChEMBL document CHEMBL1138354, “2-(2'-((dimethylamino)methyl)-4'-(fluoroalkoxy)-phenylthio)benzenamine derivatives as serotonin transporter imaging agents” (J Med Chem, 2007).

How the values were obtained:
Lung [1] = assay: Biodistribution in iv dosed rat lungs after 30 mins; assay type: ADME, organism-based; conditions: in vivo, 0.5 h
In short: (§1)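 [18F]-labeled tracer was given to rats under isoflurane anesthesia: 0.2 ml sterile water with 1 mg/mL BSA and 10–100 μCi, into the femoral vein. Three rats per group. Animals were killed by cervical dislocation under anesthesia at the stated time. Organs were removed, weighed and counted. Uptake was calculated as percent dose against a 1% aliquot of the injected dose counted alongside.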

Nucleic Acid [2] = assay: Ratio of drug level in hypothalamus to cerebellum in rat after 30 mins; assay type: ADME, tissue-based; conditions: in vivo, 0.5 h
In short: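 Rats, 3 per group, given ¹⁸F tracer (10–100 μCi, 0.2 ml sterile water with 1 mg/mL BSA) into the femoral vein under isoflurane. Brain regions, including hypothalamus, striatum and cerebellum, dissected, weighed and counted. % dose/g calculated against a 1% diluted aliquot of the dose. Region/cerebellum ratio is region %dose/g divided by cerebellum %dose/g. SD of the ratio propagated from both means and SDs.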

Zone of skin [3] = assay: Biodistribution in iv dosed rat skin after 2 mins; assay type: ADME, organism-based; conditions: in vivo
Zone of skin [4] = assay: Biodistribution in iv dosed rat skin after 30 mins; assay type: ADME, organism-based; conditions: in vivo, 0.5 h
In short: (§2)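 Rats, 3 per group, under isoflurane. ¹⁸F tracer (10–100 μCi) in 0.2 ml sterile water with 1 mg/mL BSA injected into the femoral vein. Killed by cervical dislocation under anesthesia at the stated time. Organs removed, weighed and counted. % dose/organ calculated against counts of a 1% diluted aliquot of the injected dose.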

Zone of skin [5] = assay: Biodistribution in iv dosed rat skin after 60 mins; assay type: ADME, organism-based; conditions: in vivo, 1 h
Zone of skin [6] = assay: Biodistribution in iv dosed rat skin after 120 mins; assay type: ADME, organism-based; conditions: in vivo, 2 h; in short: as §2
Blood [7] = assay: Biodistribution in iv dosed rat blood after 2 mins; assay type: ADME, organism-based; conditions: in vivo; in short: as §1
Blood [8] = assay: Biodistribution in iv dosed rat blood after 30 mins; assay type: ADME, organism-based; conditions: in vivo, 0.5 h; in short: as §1
Blood [9] = assay: Biodistribution in iv dosed rat blood after 60 mins; assay type: ADME, organism-based; conditions: in vivo, 1 h; in short: as §1
Heart [10] = assay: Biodistribution in iv dosed rat heart after 2 mins; assay type: ADME, organism-based; conditions: in vivo; in short: as §1
Heart [11] = assay: Biodistribution in iv dosed rat heart after 120 mins; assay type: ADME, organism-based; conditions: in vivo, 2 h; in short: as §1
Heart [12] = assay: Biodistribution in iv dosed rat heart after 240 mins; assay type: ADME, organism-based; conditions: in vivo, 4 h; in short: as §1
Lung [13] = assay: Biodistribution in iv dosed rat lungs after 2 mins; assay type: ADME, organism-based; conditions: in vivo; in short: as §1
Lung [14] = assay: Biodistribution in iv dosed rat lungs after 60 mins; assay type: ADME, organism-based; conditions: in vivo, 1 h; in short: as §1
Liver [15] = assay: Biodistribution in iv dosed rat liver after 30 mins; assay type: ADME, organism-based; conditions: in vivo, 0.5 h; in short: as §1
Liver [16] = assay: Biodistribution in iv dosed rat liver after 240 mins; assay type: ADME, organism-based; conditions: in vivo, 4 h; in short: as §1
Spleen [17] = assay: Biodistribution in iv dosed rat spleen after 2 mins; assay type: ADME, organism-based; conditions: in vivo
Spleen [18] = assay: Biodistribution in iv dosed rat spleen after 30 mins; assay type: ADME, organism-based; conditions: in vivo, 0.5 h; in short: as §2
Spleen [19] = assay: Biodistribution in iv dosed rat spleen after 60 mins; assay type: ADME, organism-based; conditions: in vivo, 1 h
Spleen [20] = assay: Biodistribution in iv dosed rat spleen after 240 mins; assay type: ADME, organism-based; conditions: in vivo, 4 h
Kidney [21] = assay: Biodistribution in iv dosed rat kidney after 2 mins; assay type: ADME, organism-based; conditions: in vivo; in short: as §1
Kidney [22] = assay: Biodistribution in iv dosed rat kidney after 30 mins; assay type: ADME, organism-based; conditions: in vivo, 0.5 h; in short: as §1
Kidney [23] = assay: Biodistribution in iv dosed rat kidney after 60 mins; assay type: ADME, organism-based; conditions: in vivo, 1 h; in short: as §1
Kidney [24] = assay: Biodistribution in iv dosed rat kidney after 120 mins; assay type: ADME, organism-based; conditions: in vivo, 2 h; in short: as §1
Kidney [25] = assay: Biodistribution in iv dosed rat kidney after 240 mins; assay type: ADME, organism-based; conditions: in vivo, 4 h; in short: as §1
Muscle tissue [26] = assay: Biodistribution in iv dosed rat muscle after 60 mins; assay type: ADME, organism-based; conditions: in vivo, 1 h; in short: as §1
Muscle tissue [27] = assay: Biodistribution in iv dosed rat muscle after 120 mins; assay type: ADME, organism-based; conditions: in vivo, 2 h; in short: as §1
Muscle tissue [28] = assay: Biodistribution in iv dosed rat muscle after 240 mins; assay type: ADME, organism-based; conditions: in vivo, 4 h; in short: as §1
Bone [29] = assay: Biodistribution in iv dosed rat bone after 2 mins; assay type: ADME, organism-based, Bone element; conditions: in vivo; in short: as §1
Bone [30] = assay: Biodistribution in iv dosed rat bone after 30 mins; assay type: ADME, organism-based, Bone element; conditions: in vivo, 0.5 h; in short: as §1
Bone [31] = assay: Biodistribution in iv dosed rat bone after 60 mins; assay type: ADME, organism-based, Bone element; conditions: in vivo, 1 h; in short: as §1
Bone [32] = assay: Biodistribution in iv dosed rat bone after 120 mins; assay type: ADME, organism-based, Bone element; conditions: in vivo, 2 h; in short: as §1
Bone [33] = assay: Biodistribution in iv dosed rat bone after 240 mins; assay type: ADME, organism-based, Bone element; conditions: in vivo, 4 h; in short: as §1
Brain [34] = assay: Biodistribution in iv dosed rat brain after 2 mins; assay type: ADME, organism-based; conditions: in vivo; in short: as §1
Brain [35] = assay: Biodistribution in iv dosed rat brain after 60 mins; assay type: ADME, organism-based; conditions: in vivo, 1 h; in short: as §1
Brain [36] = assay: Biodistribution in iv dosed rat brain after 240 mins; assay type: ADME, organism-based; conditions: in vivo, 4 h; in short: as §1
Cortex = assay: Biodistribution in iv dosed rat cortex assessed as radioactivity after 240 mins; assay type: ADME, organism-based; conditions: in vivo, 4 h
In short: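 Rats received the [18F] tracer under isoflurane anesthesia: 0.2 ml sterile water with 1 mg/mL BSA and 10–100 μCi, into the femoral vein. Three rats per group. After cervical dislocation under anesthesia, the cortex was dissected, weighed and gamma-counted. Percent dose/g was calculated against a 100-fold diluted aliquot of the injected dose.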

Striatum [37] = assay: Biodistribution in iv dosed rat striatum assessed as radioactivity after 2 mins; assay type: ADME, organism-based; conditions: in vivo
Striatum [38] = assay: Biodistribution in iv dosed rat striatum assessed as radioactivity after 30 mins; assay type: ADME, organism-based; conditions: in vivo, 0.5 h
Striatum [39] = assay: Biodistribution in iv dosed rat striatum assessed as radioactivity after 240 mins; assay type: ADME, organism-based; conditions: in vivo, 4 h
Nucleic Acid [40] = assay: Ratio of drug level in hypothalamus to cerebellum in rat after 2 mins; assay type: ADME, tissue-based; conditions: in vivo
Nucleic Acid [41] = assay: Ratio of drug level in hypothalamus to cerebellum in rat assessed as radioactivity after 240 mins; assay type: ADME, tissue-based; conditions: in vivo, 4 h
Nucleic Acid [42] = assay: Ratio of drug level in hippocampus to cerebellum in rat assessed as radioactivity after 2 mins; assay type: ADME, tissue-based; conditions: in vivo
Nucleic Acid [43] = assay: Ratio of drug level in hippocampus to cerebellum in rat assessed as radioactivity after 30 mins; assay type: ADME, tissue-based; conditions: in vivo, 0.5 h
In short: (§3)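 Groups of three normal rats under isoflurane received the [18F] tracer (10–100 μCi in 0.2 ml sterile water containing 1 mg/mL BSA) into the femoral vein. They were killed by cervical dislocation under anesthesia at the stated time. Cortex, striatum, hippocampus, hypothalamus and cerebellum were dissected, weighed and gamma-counted. %dose/g was set against a 100-fold diluted dose aliquot, and each region was divided by cerebellum.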

Nucleic Acid [44] = assay: Ratio of drug level in hippocampus to cerebellum in rat assessed as radioactivity after 60 mins; assay type: ADME, tissue-based; conditions: in vivo, 1 h
Nucleic Acid [45] = assay: Ratio of drug level in hippocampus to cerebellum in rat assessed as radioactivity after 120 mins; assay type: ADME, tissue-based; conditions: in vivo, 2 h; in short: as §3
Nucleic Acid [46] = assay: Ratio of drug level in hippocampus to cerebellum in rat assessed as radioactivity after 240 mins; assay type: ADME, tissue-based; conditions: in vivo, 4 h
Nucleic Acid [47] = assay: Ratio of drug level in cortex to cerebellum in rat assessed as radioactivity after 2 mins; assay type: ADME, tissue-based; conditions: in vivo
Nucleic Acid [48] = assay: Ratio of drug level in cortex to cerebellum in rat assessed as radioactivity after 30 mins; assay type: ADME, tissue-based; conditions: in vivo, 0.5 h; in short: as §3
Nucleic Acid [49] = assay: Ratio of drug level in cortex to cerebellum in rat assessed as radioactivity after 60 mins; assay type: ADME, tissue-based; conditions: in vivo, 1 h
Nucleic Acid [50] = assay: Ratio of drug level in cortex to cerebellum in rat assessed as radioactivity after 120 mins; assay type: ADME, tissue-based; conditions: in vivo, 2 h; in short: as §3
Nucleic Acid [51] = assay: Ratio of drug level in striatum to cerebellum in rat assessed as radioactivity after 2 mins; assay type: ADME, tissue-based; conditions: in vivo
Nucleic Acid [52] = assay: Ratio of drug level in striatum to cerebellum in rat assessed as radioactivity after 30 mins; assay type: ADME, tissue-based; conditions: in vivo, 0.5 h; in short: as §3
Nucleic Acid [53] = assay: Ratio of drug level in striatum to cerebellum in rat assessed as radioactivity after 60 mins; assay type: ADME, tissue-based; conditions: in vivo, 1 h
Nucleic Acid [54] = assay: Ratio of drug level in striatum to cerebellum in rat assessed as radioactivity after 120 mins; assay type: ADME, tissue-based; conditions: in vivo, 2 h; in short: as §3
Nucleic Acid [55] = assay: Ratio of drug level in striatum to cerebellum in rat assessed as radioactivity after 240 mins; assay type: ADME, tissue-based; conditions: in vivo, 4 h
Lung [56] = assay: Biodistribution in iv dosed rat lungs after 120 mins; assay type: ADME, organism-based; conditions: in vivo, 2 h; in short: as §1
Lung [57] = assay: Biodistribution in iv dosed rat lungs after 240 mins; assay type: ADME, organism-based; conditions: in vivo, 4 h; in short: as §1
[58] = Partition coefficient, log P at pH 7.4; assay type: physicochemical; conditions: octanol/water

Q: Which results are given for `CN(C)Cc1cc(OCC[18F])ccc1Sc1ccc(Br)cc1N`?
A: Drug uptake (Lung [1]): 4.63 %ID; Ratio (Nucleic Acid [2]): 2.04; Drug uptake (Zone of skin [3]): 5.3 %ID; Drug uptake (Zone of skin [4]): 7.06 %ID; Drug uptake (Zone of skin [5]): 7.86 %ID; Drug uptake (Zone of skin [6]): 7.07 %ID; Drug uptake (Blood [7]): 4.67 %ID; Drug uptake (Blood [8]): 5.7 %ID; Drug uptake (Blood [9]): 7.05 %ID; Drug uptake (Heart [10]): 1.38 %ID; Drug uptake (Heart [11]): 0.19 %ID; Drug uptake (Heart [12]): 0.12 %ID; Drug uptake (Lung [13]): 10.3 %ID; Drug uptake (Lung [14]): 3.44 %ID; Drug uptake (Liver [15]): 4.58 %ID; Drug uptake (Liver [16]): 2.13 %ID; Drug uptake (Spleen [17]): 1.05 %ID; Drug uptake (Spleen [18]): 0.7 %ID; Drug uptake (Spleen [19]): 0.68 %ID; Drug uptake (Spleen [20]): 0.39 %ID; Drug uptake (Kidney [21]): 5.33 %ID; Drug uptake (Kidney [22]): 2.85 %ID; Drug uptake (Kidney [23]): 2.44 %ID; Drug uptake (Kidney [24]): 2 %ID; Drug uptake (Kidney [25]): 1.53 %ID; Drug uptake (Muscle tissue [26]): 15.5 %ID; Drug uptake (Muscle tissue [27]): 10.2 %ID; Drug uptake (Muscle tissue [28]): 8.37 %ID; Drug uptake (Bone [29]): 9.88 %ID; Drug uptake (Bone [30]): 8.17 %ID; Drug uptake (Bone [31]): 8.53 %ID; Drug uptake (Bone [32]): 9.3 %ID; Drug uptake (Bone [33]): 12.5 %ID; Drug uptake (Brain [34]): 2.05 %ID; Drug uptake (Brain [35]): 1.92 %ID; Drug uptake (Brain [36]): 1.57 %ID; Drug uptake (Cortex): 0.82 % ID/g; Drug uptake (Striatum [37]): 1.02 % ID/g; Drug uptake (Striatum [38]): 1.09 % ID/g; Drug uptake (Striatum [39]): 0.98 % ID/g; Ratio (Nucleic Acid [40]): 0.95; Ratio (Nucleic Acid [41]): 4.26; Ratio (Nucleic Acid [42]): 0.88; Ratio (Nucleic Acid [43]): 1.63; Ratio (Nucleic Acid [44]): 2.21; Ratio (Nucleic Acid [45]): 2.23; Ratio (Nucleic Acid [46]): 2.99; Ratio (Nucleic Acid [47]): 1.45; Ratio (Nucleic Acid [48]): 1.95; Ratio (Nucleic Acid [49]): 2.41; Ratio (Nucleic Acid [50]): 2.9; Ratio (Nucleic Acid [51]): 0.96; Ratio (Nucleic Acid [52]): 1.86; Ratio (Nucleic Acid [53]): 2.76; Ratio (Nucleic Acid [54]): 2.84; Ratio (Nucleic Acid [55]): 3.84; Drug uptake (Lung [56]): 2.98 %ID; Drug uptake (Lung [57]): 2.1 %ID; logD [58]: 2.52
